ChEMBL document CHEMBL3352014, “Effect of acyclic monoterpene alcohols and their derivatives on TRP channels” (Bioorg Med Chem Lett, 2014)

Experiments:
[1] = target: T1, Transient receptor potential cation channel subfamily M member 8 (Homo sapiens, UniProt Q7Z2W7); test: Agonist activity at TRPM8 (unknown origin) relative to untreated control
Target sequence in this assay (Q7Z2W7 whole entry, looked up): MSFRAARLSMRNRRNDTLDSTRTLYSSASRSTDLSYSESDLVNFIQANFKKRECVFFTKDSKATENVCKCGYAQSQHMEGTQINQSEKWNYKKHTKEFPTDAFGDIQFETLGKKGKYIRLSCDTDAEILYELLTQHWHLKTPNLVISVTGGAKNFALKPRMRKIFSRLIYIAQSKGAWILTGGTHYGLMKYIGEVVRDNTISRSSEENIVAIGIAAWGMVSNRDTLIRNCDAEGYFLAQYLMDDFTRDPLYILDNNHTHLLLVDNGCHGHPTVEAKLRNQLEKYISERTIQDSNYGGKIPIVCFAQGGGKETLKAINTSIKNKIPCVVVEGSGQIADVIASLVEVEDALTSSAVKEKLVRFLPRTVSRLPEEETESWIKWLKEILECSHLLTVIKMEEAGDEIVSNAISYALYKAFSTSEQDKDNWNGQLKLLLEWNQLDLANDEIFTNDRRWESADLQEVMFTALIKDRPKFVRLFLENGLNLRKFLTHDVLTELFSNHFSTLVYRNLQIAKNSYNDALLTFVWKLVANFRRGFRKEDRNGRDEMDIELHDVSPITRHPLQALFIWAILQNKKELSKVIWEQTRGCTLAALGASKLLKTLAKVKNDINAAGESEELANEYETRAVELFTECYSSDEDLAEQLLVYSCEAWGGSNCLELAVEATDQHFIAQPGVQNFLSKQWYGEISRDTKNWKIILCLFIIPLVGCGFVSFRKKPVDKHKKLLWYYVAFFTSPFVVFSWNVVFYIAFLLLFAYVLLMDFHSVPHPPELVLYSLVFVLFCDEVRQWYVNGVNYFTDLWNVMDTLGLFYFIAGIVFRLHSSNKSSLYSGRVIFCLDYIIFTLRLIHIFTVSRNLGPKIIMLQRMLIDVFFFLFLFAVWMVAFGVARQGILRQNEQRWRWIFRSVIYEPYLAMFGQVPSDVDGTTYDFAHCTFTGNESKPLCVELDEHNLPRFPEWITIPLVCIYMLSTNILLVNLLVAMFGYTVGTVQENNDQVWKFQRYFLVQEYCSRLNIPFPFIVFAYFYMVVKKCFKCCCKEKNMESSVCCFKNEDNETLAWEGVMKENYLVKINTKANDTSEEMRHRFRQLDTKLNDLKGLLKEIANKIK

[2] = target: T1, Transient receptor potential cation channel subfamily M member 8; test: Agonist activity at TRPM8 (unknown origin)
Target sequence in this assay (Q7Z2W7 whole entry): as the sequence (Q7Z2W7 whole entry, looked up) above

[3] = target: T2, Transient receptor potential cation channel subfamily A member 1 (Rattus norvegicus, UniProt Q6RI86); test: Antagonist activity against rat TRPA1 expressed in HEK293 cells assessed as inhibition of AITC-induced increase in intracellular Ca2+ concentration by Fluo-4-AM dye based spectrofluorimetry; format: cell-based
[4] = target: Transient receptor potential cation channel subfamily M member 8 (Rattus norvegicus) (UniProt Q8R455); test: Agonist activity at rat TRPM8 expressed in HEK293 cells assessed as increase in intracellular Ca2+ concentration by Fluo-4-AM dye based spectrofluorimetry relative to ionomycin; format: cell-based
Summary of the method: (§1)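 Same stably transfected HEK293 Fluo-4 calcium assay: human TRPV1, rat TRPM8. Tyrode's buffer pH 7.4, 25 °C, ex 488/em 516 nm. Efficacy is the compound-evoked [Ca2+]i rise normalized to the maximal Ca2+ influx from 4 µM ionomycin. Means of at least 3 determinations.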

[5] = target: Transient receptor potential cation channel subfamily M member 8 (Rattus norvegicus, UniProt Q8R455); test: Antagonist activity against rat TRPM8 expressed in HEK293 cells assessed as inhibition of icilin-induced increase in intracellular Ca2+ concentration by Fluo-4-AM dye based spectrofluorimetry; format: cell-based
[6] = target: T3, Transient receptor potential cation channel subfamily V member 1 (Homo sapiens, UniProt Q8NER1); test: Agonist activity at human TRPV1 expressed in HEK293 cells assessed as increase in intracellular Ca2+ concentration by Fluo-4-AM dye based spectrofluorimetry relative to ionomycin; format: cell-based; summary of the method: as §1
[7] = target: T3, Transient receptor potential cation channel subfamily V member 1; test: Antagonist activity against human TRPV1 expressed in HEK293 cells assessed as inhibition of capsaicin-induced increase in intracellular Ca2+ concentration by Fluo-4-AM dye based spectrofluorimetry; format: cell-based
[8] = target: T2, Transient receptor potential cation channel subfamily A member 1; test: Agonist activity at rat TRPA1 expressed in HEK293 cells assessed as increase in intracellular Ca2+ concentration by Fluo-4-AM dye based spectrofluorimetry; format: cell-based
[9] = target: T3, Transient receptor potential cation channel subfamily V member 1; test: Agonist activity at human TRPV1 expressed in HEK293 cells assessed as increase in intracellular Ca2+ concentration by Fluo-4-AM dye based spectrofluorimetry; format: cell-based
Summary of the method: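 HEK293 stably expressing human TRPV1 or rat TRPM8, grown in EMEM with non-essential amino acids, 10% FBS, 2 mM glutamine, 37 °C, 5% CO2. Fluo-4-AM loaded 1 h at room temperature; cells in Tyrode's buffer pH 7.4, about 100,000 per stirred cuvette. Fluorescence (ex 488/em 516 nm) read at 25 °C before and after various compound concentrations. EC50 from sigmoidal variable-slope fit; at least 3 determinations.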

[10] = target: Transient receptor potential cation channel subfamily A member 1 (Homo sapiens) (UniProt O75762); test: Antagonist activity against TRPA1 (unknown origin) assessed as reduction in H2O2-induced receptor activation at 400 uM

Sequence of Transient receptor potential cation channel subfamily M member 8 (Rattus norvegicus) (Q8R455 whole entry, looked up): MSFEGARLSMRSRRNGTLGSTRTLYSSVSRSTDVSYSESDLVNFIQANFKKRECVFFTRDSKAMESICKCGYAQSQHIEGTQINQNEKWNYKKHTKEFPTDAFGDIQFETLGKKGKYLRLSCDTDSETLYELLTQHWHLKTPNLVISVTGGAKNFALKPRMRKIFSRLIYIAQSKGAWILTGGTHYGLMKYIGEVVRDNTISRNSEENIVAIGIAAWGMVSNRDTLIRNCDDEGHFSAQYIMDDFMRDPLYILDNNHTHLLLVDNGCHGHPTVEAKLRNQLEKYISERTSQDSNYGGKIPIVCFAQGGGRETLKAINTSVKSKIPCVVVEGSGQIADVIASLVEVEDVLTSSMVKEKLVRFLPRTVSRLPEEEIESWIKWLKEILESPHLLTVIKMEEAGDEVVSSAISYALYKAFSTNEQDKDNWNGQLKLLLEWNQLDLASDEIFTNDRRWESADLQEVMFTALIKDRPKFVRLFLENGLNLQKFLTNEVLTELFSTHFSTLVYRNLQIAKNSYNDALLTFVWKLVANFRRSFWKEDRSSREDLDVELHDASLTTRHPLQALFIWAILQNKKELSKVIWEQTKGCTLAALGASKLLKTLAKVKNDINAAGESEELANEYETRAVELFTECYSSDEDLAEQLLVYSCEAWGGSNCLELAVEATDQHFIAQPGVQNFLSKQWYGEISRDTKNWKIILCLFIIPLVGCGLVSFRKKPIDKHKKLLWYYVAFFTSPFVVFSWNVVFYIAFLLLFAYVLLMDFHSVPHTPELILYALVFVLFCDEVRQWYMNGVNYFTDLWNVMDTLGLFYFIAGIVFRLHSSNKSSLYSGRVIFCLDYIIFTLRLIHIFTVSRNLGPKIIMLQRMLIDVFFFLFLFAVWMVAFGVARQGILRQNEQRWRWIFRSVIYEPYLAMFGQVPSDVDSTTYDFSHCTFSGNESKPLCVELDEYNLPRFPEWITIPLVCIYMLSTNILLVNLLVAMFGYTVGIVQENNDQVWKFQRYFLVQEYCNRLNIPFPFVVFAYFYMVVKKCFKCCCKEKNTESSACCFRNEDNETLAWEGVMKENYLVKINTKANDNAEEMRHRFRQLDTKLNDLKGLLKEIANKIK
Sequence of Transient receptor potential cation channel subfamily M member 8 (Rattus norvegicus, UniProt Q8R455) (Q8R455 whole entry): as the sequence (Q8R455 whole entry, looked up) above
T2 sequence (Q6RI86 whole entry): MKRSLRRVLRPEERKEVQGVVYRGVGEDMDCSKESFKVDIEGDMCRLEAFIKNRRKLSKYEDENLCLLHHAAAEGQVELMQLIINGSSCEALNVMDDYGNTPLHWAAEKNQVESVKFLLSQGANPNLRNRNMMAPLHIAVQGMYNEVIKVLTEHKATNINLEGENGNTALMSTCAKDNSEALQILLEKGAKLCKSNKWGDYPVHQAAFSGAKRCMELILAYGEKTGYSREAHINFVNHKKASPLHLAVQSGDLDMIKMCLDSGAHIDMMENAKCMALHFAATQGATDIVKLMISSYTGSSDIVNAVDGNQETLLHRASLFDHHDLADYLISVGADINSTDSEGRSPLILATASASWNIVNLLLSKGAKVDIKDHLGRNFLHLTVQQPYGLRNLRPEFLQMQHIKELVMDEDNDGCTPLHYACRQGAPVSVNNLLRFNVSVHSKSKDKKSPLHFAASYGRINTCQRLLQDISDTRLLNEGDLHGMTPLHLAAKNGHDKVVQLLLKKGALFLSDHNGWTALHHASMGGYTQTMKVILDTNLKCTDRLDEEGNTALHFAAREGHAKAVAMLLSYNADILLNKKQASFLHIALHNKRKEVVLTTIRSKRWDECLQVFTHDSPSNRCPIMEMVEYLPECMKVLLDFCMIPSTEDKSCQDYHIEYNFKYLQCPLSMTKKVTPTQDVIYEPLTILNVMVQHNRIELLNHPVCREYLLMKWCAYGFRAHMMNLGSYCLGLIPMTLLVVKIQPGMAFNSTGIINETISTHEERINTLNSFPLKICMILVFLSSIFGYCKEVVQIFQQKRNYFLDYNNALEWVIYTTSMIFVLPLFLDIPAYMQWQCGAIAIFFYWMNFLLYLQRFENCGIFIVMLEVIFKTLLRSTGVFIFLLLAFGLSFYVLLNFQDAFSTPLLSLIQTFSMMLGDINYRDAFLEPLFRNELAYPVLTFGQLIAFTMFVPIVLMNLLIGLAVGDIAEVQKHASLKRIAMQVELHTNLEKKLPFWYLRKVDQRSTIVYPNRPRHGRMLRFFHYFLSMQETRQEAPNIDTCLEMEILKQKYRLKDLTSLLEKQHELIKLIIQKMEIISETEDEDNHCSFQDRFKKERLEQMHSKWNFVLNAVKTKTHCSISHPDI
T3 sequence (Q8NER1 whole entry): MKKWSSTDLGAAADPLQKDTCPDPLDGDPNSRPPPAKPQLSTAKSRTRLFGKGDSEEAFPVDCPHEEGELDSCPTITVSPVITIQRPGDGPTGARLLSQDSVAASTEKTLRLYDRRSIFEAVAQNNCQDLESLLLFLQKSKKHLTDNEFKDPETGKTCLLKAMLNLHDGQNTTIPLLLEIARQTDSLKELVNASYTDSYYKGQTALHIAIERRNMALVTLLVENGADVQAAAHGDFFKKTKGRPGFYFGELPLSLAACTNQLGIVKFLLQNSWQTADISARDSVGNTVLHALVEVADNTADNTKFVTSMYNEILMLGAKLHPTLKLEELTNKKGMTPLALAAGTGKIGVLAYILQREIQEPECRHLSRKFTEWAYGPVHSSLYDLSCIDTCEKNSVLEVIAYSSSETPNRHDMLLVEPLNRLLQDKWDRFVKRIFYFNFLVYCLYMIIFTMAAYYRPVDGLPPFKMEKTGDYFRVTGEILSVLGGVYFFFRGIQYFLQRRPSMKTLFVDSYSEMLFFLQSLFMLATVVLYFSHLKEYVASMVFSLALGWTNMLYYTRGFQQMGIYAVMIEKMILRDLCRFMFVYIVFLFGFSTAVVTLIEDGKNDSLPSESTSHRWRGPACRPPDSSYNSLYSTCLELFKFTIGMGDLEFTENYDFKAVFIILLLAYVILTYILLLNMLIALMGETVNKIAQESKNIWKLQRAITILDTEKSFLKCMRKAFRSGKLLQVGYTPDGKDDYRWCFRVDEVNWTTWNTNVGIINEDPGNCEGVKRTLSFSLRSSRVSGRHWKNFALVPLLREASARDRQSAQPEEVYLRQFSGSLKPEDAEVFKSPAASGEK

Efficacy [1] [%]	EC50 [2] [µM]	IC50 [3] [µM]	Efficacy [4] [%]	IC50 [5] [µM]	Efficacy [6] [%]	IC50 [7] [µM]	EC50 [8] [µM]	EC50 [9] [µM]	inhibition [10] [%]	SMILES
		0.94	< 10	> 100	< 10	> 100	0.1			CC(C)=CCC/C(C)=C\COC(=O)Cc1cccc(I)c1
		0.34	< 10	> 100	< 10	> 100	0.26			CC(C)=CCC/C(C)=C\COC(=O)c1ccc(C#N)cc1
		0.013	< 10	0.75	< 10	> 100	0.016			CC(C)=CCC/C(C)=C\COC(=O)Cc1ccc(Cl)cc1
		0.11	< 10	1.2	< 10	> 100	0.093			CC(C)=CCC/C(C)=C\COC(=O)c1ccc(C)cc1
		0.11	< 10	0.29	< 10	> 100	0.11			CC(C)=CCC/C(C)=C\COC(=O)CCc1ccccc1
			< 10	5.8	< 10	> 100				CC(C)=CCC/C(C)=C/COC(=O)Cc1ccc(C)cc1
		0.73	< 10	> 100	< 10	> 100	0.48			CC(C)=CCC/C(C)=C/COC(=O)c1ccc(C#N)cc1
		1.4	< 10	> 100	< 10	> 100	2.4			CC(C)=CCC/C(C)=C/COC(=O)c1cccc(C)c1
		0.13	< 10	> 100	< 10	> 100	0.12			CC(C)=CCC/C(C)=C/COC(=O)Cc1ccc(Cl)cc1
		0.94	< 10	2.2	57.9	0.53	1	0.43		CC(C)=CCC/C(C)=C\CNC(=O)Cc1ccc(Cl)cc1
			< 10	0.28	< 10	> 100				CC(C)=CCC/C(C)=C\COC(=O)Cc1ccc(C)cc1
		1	< 10	> 100	17.6	> 100	0.33	6		CC(C)=CCC/C(C)=C/COC(=O)c1ccc(C)cc1
		0.26	< 10	9.7	< 10	> 100	0.14			COc1ccc(CC(=O)OC/C=C(/C)CCC=C(C)C)cc1
		0.17	< 10	> 100	27.7	> 100	0.39	4		CC(C)=CCC/C(C)=C/COC(=O)CCc1ccccc1
		0.38	< 10	> 100	13.2	> 100	0.51	8		COc1ccc(CC(=O)OC/C=C(\C)CCC=C(C)C)cc1
		1.4	< 10	3.8	57.5	0.89	1.2	1.1		CC(C)=CCC/C(C)=C/CNC(=O)Cc1ccc(Cl)cc1
		0.18	< 10	> 100	< 10	> 100	0.081			CC(C)=CCC/C(C)=C\COC(=O)Cc1ccc2ccccc2c1
			< 10	0.83	< 10	> 100				CC(C)=CCCC(C)CCOC(=O)Cc1ccc(Cl)cc1 (configuration not stated)

The next lines start with the molecule.

SMILES	Efficacy [1] [%]	EC50 [2] [µM]	IC50 [3] [µM]	Efficacy [4] [%]	IC50 [5] [µM]	Efficacy [6] [%]	IC50 [7] [µM]	EC50 [8] [µM]	EC50 [9] [µM]	inhibition [10] [%]
CC(C)=CCC/C(C)=C/CO [GERANIOL]	28	5900	> 100	< 10	> 100	< 10	> 100			
CC(C)=CCC/C(C)=C/COC(=O)c1cc(C(F)(F)F)cc(C(F)(F)F)c1			> 100	< 10	> 100	< 10	> 100	11.9		
CC(C)=CCC/C(C)=C\CNC(=O)Nc1cccc(Cl)c1			0.41	< 10	0.71	20.1	0.38	0.43	1.7	
CC(C)=CCC/C(C)=C\COC(=O)Nc1ccc(C(C)(C)C)cc1			0.29	< 10	> 100	24	74.6	0.041	7.8	
CC(=O)OC/C=C(\C)CCC=C(C)C [GERANYL ACETATE]			21.2	< 10	> 100	< 10	> 100	25.8		
CC(C)=CCCC(C)CCOC(=O)Cc1ccc(C)cc1 (configuration not stated)				< 10	2.4	< 10	> 100			
CC(C)=CCCC(C)CCOC(=O)c1ccc(C)cc1 (configuration not stated)			0.87	< 10	> 100	< 10	> 100	0.28		
CC(C)=CCC/C(C)=C\COC(=O)c1cccc(C)c1			0.14	< 10	30.8	< 10	> 100	0.14		
CC(=O)OC/C=C(/C)CCC=C(C)C [NERYL ACETATE]			20.7	< 10	> 100	< 10	> 100	13.3		
CC(C)=CCC/C(C)=C/CNC(=O)NC1CCCCC1			11.8	< 10	> 100	36	9.9	4.9	4.8	
CC(C)=CCC/C(C)=C\CNC(=O)CCc1ccccc1			13.9	< 10	2.2	< 10	> 100	6.6		
CC(C)=CCC/C(C)=C/CNC(=O)CCc1ccccc1			7.4	< 10	5.5	10.5	> 100	7.5	16.2	
CC(C)=CCC/C(C)=C\CO [NEROL]			> 100	< 10	> 100	< 10	> 100	11.7		
CC(C)=CCC/C(C)=C/CNC(=O)Nc1cccc(Cl)c1			0.48	< 10	> 100	21.2	0.71	0.61	2.5	
CC(C)=CCC/C(C)=C\CNC(=O)NC1CCCCC1			4.4	< 10	30	50.1	15.7	2.65	8.9	
CC(C)=CCC/C(C)=C/CNC(=O)Nc1ccc(C(C)(C)C)cc1			0.57	< 10	> 100	21.9	76.8	0.092	8.7	
CC(C)=CCCC(C)CCOC(=O)CCc1ccccc1 (configuration not stated)			0.34	< 10	> 100	< 10	> 100	0.16		
CC(C)=CCC/C(C)=C/CNC(=O)Oc1ccc(C(C)(C)C)cc1			0.038	< 10	86.5	22.4	92.3	0.045	10.7	
CC(=O)OCCC(C)CCC=C(C)C (configuration not stated) [CITRONELLYL ACETATE]			> 100	< 10	> 100	< 10	> 100	12.2		70
CC(C)=CCC/C(C)=C\CNC(=O)Oc1ccc(C(C)(C)C)cc1			0.029	< 10	> 100	15.8	> 100	0.018	6.5	
CC(C)=CCCC(C)CCO (racemic) [CITRONELLOL]			> 100	< 10	> 100	< 10	> 100	> 100		
